The source of these data is PMC4017091 (Bioorganic & medicinal chemistry, 2013).

As a reminder, the Km is the substrate concentration at which the rate is half of its maximum.

SMILES strings stand for the structures. Entries after “also recorded” stand apart in the source; their conditions may differ.

For experiment [1], the target named is T1, human 5-LOX (Homo sapiens, UniProt P09917).
T1 sequence (P09917 1-674): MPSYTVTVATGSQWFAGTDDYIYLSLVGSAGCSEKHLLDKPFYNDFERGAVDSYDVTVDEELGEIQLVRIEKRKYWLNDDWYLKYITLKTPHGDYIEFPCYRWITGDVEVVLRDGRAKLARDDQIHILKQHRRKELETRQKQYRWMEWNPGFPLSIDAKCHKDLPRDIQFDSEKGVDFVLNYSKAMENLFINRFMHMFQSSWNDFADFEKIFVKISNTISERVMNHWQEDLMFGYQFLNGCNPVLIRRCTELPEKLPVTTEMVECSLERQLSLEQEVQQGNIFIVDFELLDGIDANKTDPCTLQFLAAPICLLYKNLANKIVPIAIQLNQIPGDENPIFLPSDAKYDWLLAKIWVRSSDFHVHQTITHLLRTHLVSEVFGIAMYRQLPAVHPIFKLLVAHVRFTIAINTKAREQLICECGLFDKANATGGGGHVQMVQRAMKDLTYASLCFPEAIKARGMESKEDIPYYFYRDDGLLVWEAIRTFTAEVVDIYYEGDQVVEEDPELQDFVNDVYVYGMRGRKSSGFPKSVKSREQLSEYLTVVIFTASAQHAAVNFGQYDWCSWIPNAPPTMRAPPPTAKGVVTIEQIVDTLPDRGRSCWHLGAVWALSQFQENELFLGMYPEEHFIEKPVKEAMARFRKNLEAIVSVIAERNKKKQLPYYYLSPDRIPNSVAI
The experiment can be described thus: Human 5-LOX inhibition screening UV assay. In kind it is biochemical. Conditions: 50 μM compound; 100 μM linoleic acid substrate; 10 min pre-incubation. In a few lines:
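Human 5-LOX was diluted 1:4000 in 50 mM Tris pH 7.5 with 2 mM EDTA and 2 mM CaCl2, plus ATP (2 mM stock). It was pre-incubated 10 min at room temperature with test compound diluted from DMSO stock, or a DMSO-only control. Linoleic acid (20 mM ethanolic stock) was added, and HPOD conjugated diene formation was followed at 234 nm over 20 min. Residual activity was taken relative to the control. Three independent experiments; mean with SD.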

The next experiment has as its system potato 5-lipoxygenase. To be noted: cited from earlier work.
The target in a further experiment is T2, h-5-LOX (Homo sapiens, UniProt P09917).
T2 sequence (P09917 1-674): T1 sequence (P09917 1-674)
The experiment can be described thus: h-5-LOX activity with arachidonic acid as substrate. To be noted: 50 μM compound; 100 μM arachidonic acid. In kind it is biochemical.

In experiment [2] the target is T1, human 5-LOX. The experiment is described as follows: Michaelis-Menten enzyme kinetics of human 5-LOX versus ATP or linoleic acid. In kind it is biochemical. To be noted: for type of modulation versus linoleic acid: varied linoleic acid.
Experiment [3] has as its system soybean lipoxygenase-1 (SLO-1). Conditions: cited from earlier work.
Experiment [4] concerns the target T3, COX-2 (human recombinant) (Homo sapiens, UniProt P35354).
T3 sequence (P35354 18-604): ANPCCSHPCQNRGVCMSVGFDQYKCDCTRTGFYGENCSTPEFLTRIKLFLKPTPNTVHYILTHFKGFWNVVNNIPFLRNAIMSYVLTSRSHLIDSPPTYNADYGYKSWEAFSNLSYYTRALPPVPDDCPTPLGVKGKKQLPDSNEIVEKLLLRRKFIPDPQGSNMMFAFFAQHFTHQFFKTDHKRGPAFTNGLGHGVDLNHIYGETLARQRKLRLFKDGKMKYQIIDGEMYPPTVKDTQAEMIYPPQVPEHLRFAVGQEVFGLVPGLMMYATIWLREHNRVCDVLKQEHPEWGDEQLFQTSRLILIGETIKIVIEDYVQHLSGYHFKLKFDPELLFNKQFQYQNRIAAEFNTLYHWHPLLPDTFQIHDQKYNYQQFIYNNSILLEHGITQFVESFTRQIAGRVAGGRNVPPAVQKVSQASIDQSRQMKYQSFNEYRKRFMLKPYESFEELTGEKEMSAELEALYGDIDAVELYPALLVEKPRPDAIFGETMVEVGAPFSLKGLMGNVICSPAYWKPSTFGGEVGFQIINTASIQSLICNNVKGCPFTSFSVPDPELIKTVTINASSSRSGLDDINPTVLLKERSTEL
The experiment can be described thus: COX-2 inhibition screening assay. To be noted: 50 μM compound; 2 mM arachidonic acid substrate. In kind it is biochemical. In outline: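 Human recombinant COX-2 was diluted 1:1000 in 0.1 M Tris pH 8.0 with hematin. It was pre-incubated 5 min at room temperature with test compound from a 1.1 mM DMSO solution, or DMSO for the positive control. Freshly made TMPD and then arachidonic acid were added, with no arachidonic acid in negative controls. After 5 more min at room temperature, TMPD oxidation was read at 550 nm. Triplicate; mean with SD.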

Where [5] appears, read: linoleic acid conversion, non-essential activation model.

On to `CCCCCCCOc1ccc(COc2cccc(O)c2C(=O)[O-])cc1.[K+]` [Compound 23b, Potassium 2-((4-(heptyloxy)benzyl)oxy)-6-hydroxybenzoate], for which the “effect on h-5-LOX activity (in words)” value on human 5-LOX [1] was “no or little inhibition”.

For `CCCCCCCCCCCCCCOc1cccc(O)c1C(=O)O` [Compound 21], the “effect on h-5-LOX activity (in words)” value at human 5-LOX [1] was “neither inhibition nor activation”. Further, the “effect on potato 5-LOX” value with potato 5-lipoxygenase is given as “strong activation; also recorded: allosteric activator”.

Turning to `CCCCCOc1ccc(COc2cccc(O)c2C(=O)[O-])cc1.[K+]` [Compound 23a, potassium 2-hydroxy-6-((4-(pentyloxy)benzyl)oxy)benzoate], on h-5-LOX, the “modulation of h-5-LOX activity toward arachidonic acid” value is given as “no modulation; also recorded: no effect”. Further, the “α (change in the affinity of substrate binding)” value at human 5-LOX [2] (setting [5]) was 0.0438. The “β (change in the catalytic constant)” value on human 5-LOX [2] (setting [5]) is 1.76. Further, at human 5-LOX [2] (varied ATP, 100 μM linoleic acid), the “type of modulation versus ATP” value is given as “non-competitive activation”. For the same compound, the “type of modulation versus linoleic acid” value on human 5-LOX [2] (100 μM ATP) was “non-essential mixed type activation”. For the same compound, on human 5-LOX [2] (various concentrations of compound, linoleic acid substrate), the “activation of linoleic acid conversion versus compound concentration” value is “concentration dependent activation”. For the same compound, the “Vmax^app” value at human 5-LOX [2] (versus ATP, 12.5 μM 23a, 100 μM linoleic acid) came out at 0.3861 ± 0.0073 µM/s; on human 5-LOX [2] (versus ATP, 25 μM 23a, 100 μM linoleic acid), 0.5236 ± 0.0137 µM/s; on human 5-LOX [2] (versus linoleic acid, 12.5 μM 23a, 100 μM ATP) it was 2.39 ± 0.07 µM/s; at human 5-LOX [2] (versus linoleic acid, 25 μM 23a, 100 μM ATP), 2.70 ± 0.05 µM/s. For the same compound, the “effect on h-5-LOX activity (in words)” value on human 5-LOX [1] is “strong activation”.

Take `CCCCCCCc1ccc(CCc2cc(O)cc(O)c2C(=O)O)cc1` [Compound 19]: in experiment [3], the “effect on soybean lipoxygenase-1 (SLO-1)” value is “allosteric inhibitor”.

With `CCCCCCCCCCCCCCCc1cc(O)cc(O)c1C(=O)O` [Compound 17], the “effect on h-5-LOX activity (in words)” value at human 5-LOX [1] is given as “slight improvement in the inhibitory potency”.

Turning to `CCCCCCCCCCCCCCCc1cccc(O)c1C(=O)O` [Compound 14, Anacardic acid, reference compound], in experiment [4], the “effect on COX-2 activity (in words)” value was “little inhibition”. In addition, on human 5-LOX [1], the “effect on h-5-LOX activity (in words)” value is given as “little inhibition”.

For `CCCCC/C=C\C/C=C\CCCCCCCC(=O)O` [linoleic acid], at human 5-LOX [2] (read-out: Km of the substrate for h-5-LOX, no modulator), the Km was found to be 600 µM.

Turning to `Oc1ccccc1-c1nc2ccccc2o1` [Compound 25, 2-(benzo[d]oxazol-2-yl)phenol], on human 5-LOX [1], the “effect on h-5-LOX activity (in words)” value is recorded as “did not inhibit; also recorded: no inhibition”.

Regarding `CCCCCCCCCOc1ccc(COc2cccc(O)c2C(=O)[O-])cc1.[K+]` [Compound 23c, Potassium 2-hydroxy-6-((4-(nonyloxy)benzyl)oxy)benzoate], the “effect on h-5-LOX activity (in words)” value on human 5-LOX [1] is “no or little inhibition”.

Turning to `CCCCCCCCCCc1cccc(O)c1C(=O)O` [Compound 15], the “effect on COX-2 activity (in words)” value in experiment [4] is listed as “little inhibition”. In addition, the “effect on h-5-LOX activity (in words)” value at human 5-LOX [1] is on record as “little inhibition”.

As for `CCCCCc1cccc(O)c1C(=O)O` [Compound 16], in experiment [4], the “effect on COX-2 activity (in words)” value is listed as “little inhibition”. On human 5-LOX [1], the “effect on h-5-LOX activity (in words)” value is given as “little inhibition”.

Turning to `CC(C)CCCC(C)CCOc1ccc(COc2cccc(O)c2C(=O)[O-])cc1.[K+]` (stereo not drawn) [Compound 23d, Potassium 2-((4-((3,7-dimethyloctyl)oxy)benzyl)oxy)-6-hydroxybenzoate], the “modulation of h-5-LOX activity toward arachidonic acid” value at h-5-LOX was “no modulation; also recorded: no effect”. For the same compound, the “Ki′ (dissociation constant of inhibitor to enzyme-substrate complex)” value at human 5-LOX [2] (linoleic acid conversion, mixed type inhibition model) worked out at 140 µM. Besides, the “type of modulation versus linoleic acid” value at human 5-LOX [2] (100 μM ATP) was “mixed-type inhibition”. Besides, the “Vmax^app” value at human 5-LOX [2] (versus linoleic acid, 25 μM 23d) came out at 1.84 ± 0.25 µM/s; on human 5-LOX [2] (versus linoleic acid, 50 μM 23d), 1.47 ± 0.16 µM/s.
